≈ marks a conversion by molar mass, not a printed value.
System: H. pylori
Experiment: In vitro assay against Helicobacter pylori, broth micro-well dilution method
Assay type: cell-based
Conditions: Helicobacter pylori, read-out: Mean of H. pylori inhibitory % MIC
In short: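 Test compound and clarithromycin (positive control) dissolved in DMSO and tested in 96-well plates at 125–0.24 µg against an H. pylori inoculum suspension. Readout: MTT colour at 620 nm on a microplate reader. MIC is the lowest concentration with no change in MTT colour. MIC90 (90% inhibition) is calculated from dose-response curves. Determinations done three times.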

Row | SMILES | MIC [µg/mL]
1 | O=C(O)c1ccc(O)cc1 [Compound 10, p-hydroxybenzoic acid] | 0.48 (≈ 3.48 µM)
2 | COC(=O)c1ccc(O)cc1 [Compound 9, methylparaben] | 1.95 (≈ 12.8 µM)

Further lines, results first:

Row | MIC [µg/mL] | SMILES
3 | 0.98 (≈ 2.12 µM) | COc1ccc(-c2cc(=O)c3c(O)cc(O[C@@H]4O[C@H](CO)[C@@H](O)[C@H](O)[C@H]4O)cc3o2)cc1O [Compound 8, diosmetin-7-O-β-D-glucopyranoside]
4 | 1.95 (≈ 7.22 µM) | O=c1cc(-c2ccc(O)cc2)oc2cc(O)cc(O)c12 [Compound 6, apigenin]
5 | 0.98 (≈ 2.34 µM) | COc1cc([C@H]2OC[C@H]3[C@@H]2CO[C@@H]3c2cc(OC)c(O)c(OC)c2)cc(OC)c1O [Compound 4, syringaresinol]
6 | 1.95 (≈ 2.61 µM) | CC[C@H]1OC(=O)[C@H](C)[C@@H](O[C@H]2C[C@@](C)(OC)[C@@H](O)[C@H](C)O2)[C@H](C)[C@@H](O[C@@H]2O[C@H](C)C[C@H](N(C)C)[C@H]2O)[C@](C)(OC)C[C@@H](C)C(=O)[C@H](C)[C@@H](O)[C@]1(C)O [Clarithromycin, clarithromycin, reference compound]

Same assay, conditions: Table 2

Row | SMILES | anti-H. pylori activity (in words)
7 | O=c1cc(-c2ccc(O)c(O)c2)oc2cc(O)cc(O)c12 [Compound 7, luteolin] | moderate to low inhibitory activities
8 | C=C[C@@]1(C)C=C2CC[C@@H]3[C@](C)(CCC[C@@]3(C)C(=O)O)[C@H]2CC1 [Compound 2, pimaric acid] | moderate to low inhibitory activities
9 | COc1cc(-c2cc(=O)c3c(O)cc(O)cc3o2)ccc1O [Compound 5, chrysoeriol] | moderate to low inhibitory activities

Source: PMC10128457 (Pharmaceutical Biology, 2023)
